# In ChEMBL document CHEMBL1142960, “Synthesis and structure-activity relationships for 2,4-dinitrobenzamide-5-mustards as prodrugs for the Escherichia coli nfsB nitroreductase in gene therapy” (J Med Chem, 2007):
# What was measured:
# [1] = Antiproliferative activity against human Skov3 NTRneo cells after 18 hrs; format: functional, cell-based; settings: SK-OV-3, 18 h
# [2] = test system: V79; test: Antiproliferative activity against chinese hamster V79 NTRpuro cells after 18 hrs; format: functional, cell-based; settings: Cricetulus griseus, V79, 18 h
# [3] = Selectivity ratio of IC50 for Skov3 NTR-ve cells to IC50 for Skov3 NTRneo cells; format: functional, Homo sapiens
# [4] = test system: V79; test: Clonogenic survival of V79 NTRoua cells after 5 hrs by MCL assay; format: functional, Cricetulus griseus
# [5] = Toxicity in ip dosed CD1 nude mouse in DMSO/PEG; format: organism-based; settings: in vivo
# Method in brief: (§1)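 Maximum tolerated dose (MTD) determined in CD-1 nude mice after a single i.p. injection of prodrug, given in the vehicle named in each line.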
# [6] = test system: WiDr; test: Antiproliferative activity against human WiDr NTRneo cells after 18 hrs; format: functional, cell-based
# [7] = test system: WiDr; test: Antiproliferative activity against human wild type WiDr NTR-ve cells after 18 hrs; format: functional, cell-based
# [8] = test system: V79; test: Clonogenic survival of 3% V79 NTRpuro cells in co-cultures with 97% V79 NTRoua after 5 hrs by MCL assay; format: functional, Cricetulus griseus
# Method in brief: (§2)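 Multicellular layer cocultures of 3% V79-NTRpuro activators and 97% V79oua NTR-ve targets (ouabain-resistant), exposed to prodrug for 5 h. MCLs were then trypsin-dissociated and plated in ouabain or puromycin selective media for clonogenic survival. C10 (10% survival) interpolated for activators and targets; AC/TC ratio derived. Mean with SEM or range over independent experiments.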
# [9] = test system: WiDr; test: Selectivity ratio of IC50 for WiDr NTR-ve cells to IC50 for WiDr NTRneo cells; format: functional, Homo sapiens
# [10] = Solubility in alpha MEM; format: physicochemical
# Method in brief: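 Solubility (mM) in α-MEM with 5% fetal calf serum at ambient temperature, measured by HPLC.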
# [11] = test system: EMT6; test: Antiproliferative activity against mouse wild type EMT6 NTR-ve cells after 18 hrs; format: functional, cell-based; settings: EMT6, 18 h
# [12] = test system: V79; test: Antiproliferative activity against chinese hamster wild-type V79 NTR-ve cells after 18 hrs; format: functional, cell-based; settings: Cricetulus griseus, V79, 18 h
# [13] = Partition coefficient at pH 7.4 by shake-flask method; format: physicochemical; settings: octanol/water
# Method in brief: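 Octanol-water partition coefficient by shake-flask at pH 7.4, reported with SEM.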
# [14] = test system: V79; test: Selectivity ratio of IC50 for V79 NTR-ve cells to IC50 for V79 NTRpuro cells; format: functional, Cricetulus griseus
# [15] = test system: V79; test: Clonogenic survival of 97% V79 NTRoua cells in co-cultures with 3% V79 NTRpuro cells after 5 hrs by MCL assay; format: functional, Cricetulus griseus; method in brief: as §2
# [16] = test system: EMT6; test: Antitumor activity against mixed mouse EMT6/EMT6 NTRpuro cells injected in CD1 nude mouse assessed as cell kill at 178 umol/kg, ip in DMSO/PEG after 18 hrs; format: functional
# [17] = test system: EMT6; test: Antiproliferative activity against mouse EMT6 NTRpuro cells after 18 hrs; format: functional, cell-based; settings: EMT6, 18 h
# [18] = Stability in alpha MEM at 37 degC after 24 hrs; format: physicochemical; settings: read-out: Stability
# Method in brief: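 Percent parent compound remaining, by HPLC, after holding in α-MEM with 5% fetal calf serum at 37 °C for 24 h.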
# [19] = test system: EMT6; test: Selectivity ratio of IC50 for EMT6 NTR-ve cells to IC50 forEMT6 NTRpuro cells; format: functional, Mus musculus
# [20] = Antiproliferative activity against human wild type Skov3 NTR-ve cells after 18 hrs; format: functional, cell-based
# [21] = test system: EMT6; test: Antitumor activity against mixed mouse EMT6/EMT6 NTRpuro cells injected in CD1 nude mouse assessed as cell kill at 133 umol/kg, ip in DMA/PEG after 18 hrs; format: functional
# [22] = Toxicity in ip dosed CD1 nude mouse in DMA/PEG; format: organism-based; settings: in vivo; method in brief: as §1
# [23] = test system: WiDr; test: Antitumor activity against mixed human 10% WiDr NTRneo/ 90% WiDr tumor cells injected in CD1 nude mouse assessed as growth delay at 1330 umol/kg, ip in DMSO/PEG; format: functional
# Method in brief: (§3)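 WiDr-NTRneo tumours (100% NTR+ve, or 1:9 NTR+ve:NTR-ve mixtures) in CD-1 nude mice, given a single i.p. dose at MTD. Read-out is median growth delay to 15 mm mean diameter, plus tumours not palpable 100 days after treatment. Aziridine given at 200 µmol/kg as positive control in every experiment.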
# [24] = test system: EMT6; test: Antitumor activity against mixed mouse EMT6/EMT6 NTRpuro cells injected in CD1 nude mouse assessed as cell kill at 1330 umol/kg, ip in DMSO/PEG after 18 hrs; format: functional
# [25] = test system: WiDr; test: Antitumor activity against human 100% WiDr NTRneo tumor cells injected in CD1 nude mouse assessed as growth delay at 1330 umol/kg, ip in DMSO; format: functional; method in brief: as §3
# [26] = Toxicity in ip dosed CD1 nude mouse in DMSO; format: organism-based; settings: in vivo; method in brief: as §1
# [27] = test system: WiDr; test: Antitumor activity against mixed human 10% WiDr NTRneo/ 90% WiDr tumor cells injected in CD1 nude mouse assessed as growth delay at 1330 umol/kg, ip in DMSO; format: functional; method in brief: as §3
# [28] = test system: V79; test: Clonogenic survival ratio of 3% V79 NTRpuro cells to 97% V79 NTRoua cells in co-culture; format: functional, Cricetulus griseus; method in brief: as §2
# [29] = test system: EMT6; test: Antitumor activity against mixed mouse EMT6/EMT6 NTRpuro cells injected in CD1 nude mouse assessed as cell kill at 133 umol/kg, ip in DMSO after 18 hrs; format: functional
# [30] = test system: EMT6; test: Antitumor activity against mixed mouse EMT6/EMT6 NTRpuro cells injected in CD1 nude mouse assessed as cell kill at 237 umol/kg, ip in DMSO after 18 hrs; format: functional
SMILES,IC50 [1] [µM],IC50 [2] [µM],Ratio IC50 [3],Activity [4] [µM],IC50 [6] [µM],IC50 [7] [µM],Activity [8] [µM],Ratio IC50 [9],solubility [10] [µM],IC50 [11] [µM],IC50 [12] [µM],logD [13],Ratio IC50 [14],Activity [15] [µM],IC50 [17] [µM],remaining at 24 h [18] [%],Ratio IC50 [19],IC50 [20] [µM],MTD [26] [µmol/kg],further results
O=C(NCCCO)c1cc(N(CCCl)CCCl)c([N+](=O)[O-])cc1[N+](=O)[O-],6.5,7.7,146,3300,10,518,95,51,4100,422,555,1.49,77,150,1.02,108,477,948,,MTD [5]: 178 µmol/kg; LCK [16]: 0.44
O=C(NCCO)c1cc(N(CCCl)CCCl)c([N+](=O)[O-])cc1[N+](=O)[O-],5.9,12,230,>1000,10,666,95,65,1000,570,312,1.38,59,210,1.52,,386,1250,,LCK [21]: >2.02; MTD [22]: 133 µmol/kg
O=C(NCC(O)CO)c1cc(N(CCBr)CCBr)c([N+](=O)[O-])cc1[N+](=O)[O-] (centres undefined),0.28,0.34,1050,675,0.63,166,18,313,1700,132,275,1.25,828,98,0.08,102,1670,283,,MTD [5]: 1330 µmol/kg; Activity [23]: 22 days; LCK [24]: >3.36
CS(=O)(=O)OCCN(CCI)c1cc(C(N)=O)c([N+](=O)[O-])cc1[N+](=O)[O-],0.31,0.29,328,>200,0.41,70,4.2,172,200,79,101,0.74,311,12,0.17,72,529,97,1330,Activity [25]: >82 days; Activity [27]: 15 days; Ratio [28]: 0.35
CS(=O)(=O)OCCN(CCBr)c1cc(C(=O)NCC(O)CO)c([N+](=O)[O-])cc1[N+](=O)[O-] (centres undefined),1.7,1,640,>1300,3,804,70,272,1300,712,733,-0.05,1660,>1300,1.6,63,527,1110,1330,Activity [25]: 55 days; Activity [27]: 9 days; Ratio [28]: <0.05
O=C(NO)c1cc(N(CCCl)CCCl)c([N+](=O)[O-])cc1[N+](=O)[O-],1.57,1.36,124,>1400,2.01,111,43,55,1400,96,51,1.22,42,>300,0.88,91,110,200,133,LCK [29]: 0.38
NC(=O)c1cc(N(CCCl)CCBr)c([N+](=O)[O-])cc1[N+](=O)[O-],0.84,0.59,280,>300,0.69,150,3.4,236,630,150,139,1.61,237,8.2,0.1,62,2190,226,237,LCK [30]: >3.02
